# Measured values taken from paper PMC10694828 (RSC Advances, 2023).
# Assays:
# [1] = target: T1, recombinant human MAO-A (Homo sapiens, UniProt P21397); experiment: MAO-A inhibition, continuous assay with kynuramine; format: biochemical; conditions: for remaining activity at 10 µM: read-out: Residual activity at 10 μM (%) MAO-A
# T1 sequence (P21397 1-527): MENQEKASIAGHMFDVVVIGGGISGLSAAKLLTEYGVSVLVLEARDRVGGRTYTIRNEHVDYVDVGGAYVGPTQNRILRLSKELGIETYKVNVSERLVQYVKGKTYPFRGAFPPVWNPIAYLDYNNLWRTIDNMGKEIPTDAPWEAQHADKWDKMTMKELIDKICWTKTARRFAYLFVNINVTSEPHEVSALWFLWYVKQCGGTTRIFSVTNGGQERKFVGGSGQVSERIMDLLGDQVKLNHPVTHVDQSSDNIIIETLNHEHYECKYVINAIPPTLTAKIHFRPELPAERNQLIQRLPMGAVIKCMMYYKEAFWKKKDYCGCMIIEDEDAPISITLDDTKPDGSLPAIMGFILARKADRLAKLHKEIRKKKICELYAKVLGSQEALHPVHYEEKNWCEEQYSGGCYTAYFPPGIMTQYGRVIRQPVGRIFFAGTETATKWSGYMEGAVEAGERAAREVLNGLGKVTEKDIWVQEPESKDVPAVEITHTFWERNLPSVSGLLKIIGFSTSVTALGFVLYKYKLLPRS
# [2] = target: T2, MAO-B (Homo sapiens, UniProt P27338); experiment: MAO-B inhibition, continuous assay with benzylamine; format: biochemical; conditions: for SI (selectivity index for MAO-B compared to MAO-A): (IC50 of MAO-A)/(IC50 of MAO-B); for remaining activity at 10 µM: read-out: Residual activity at 10 μM (%) MAO-B
# T2 sequence (P27338 1-520): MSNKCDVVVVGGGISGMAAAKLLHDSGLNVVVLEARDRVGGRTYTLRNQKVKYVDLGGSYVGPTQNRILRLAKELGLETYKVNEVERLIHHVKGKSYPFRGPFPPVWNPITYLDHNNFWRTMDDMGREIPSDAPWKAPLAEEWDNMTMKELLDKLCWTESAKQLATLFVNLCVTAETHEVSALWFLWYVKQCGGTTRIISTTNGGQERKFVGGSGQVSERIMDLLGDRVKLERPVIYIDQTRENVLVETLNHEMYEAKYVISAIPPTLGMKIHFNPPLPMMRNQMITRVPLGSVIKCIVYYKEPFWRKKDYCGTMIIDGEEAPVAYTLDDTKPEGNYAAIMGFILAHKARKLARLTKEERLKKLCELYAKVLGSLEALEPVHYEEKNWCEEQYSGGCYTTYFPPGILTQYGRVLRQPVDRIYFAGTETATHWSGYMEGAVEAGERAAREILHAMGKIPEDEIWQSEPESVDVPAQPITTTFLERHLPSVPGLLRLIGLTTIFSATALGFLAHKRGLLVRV
# [3] = target: T2, MAO-B; experiment: Reversibility of MAO-B inhibition by dialysis; format: biochemical; conditions: for Reversibility of MAO-B inhibition: dialysis; for Relative MAO-B activity, undialyzed (AU) / Relative MAO-B activity, dialyzed (AD): ~2.0 times IC50, 30 min preincubation; for Relative MAO-B activity, dialyzed (AD): dialyzed 6 h with two buffer changes
# [4] = target: T2, MAO-B; experiment: Enzyme kinetics of MAO-B inhibition; format: biochemical; conditions: for Inhibition type for MAO-B: Lineweaver–Burk plots
# Procedure, shortened: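 Recombinant human MAO-B. Activity was followed continuously by absorbance at 250 nm with benzylamine as substrate at five concentrations (0.0375–0.60 […]). Three inhibitor concentrations were tested against each substrate level. The inhibition pattern and Ki came from Lineweaver–Burk plots and from secondary plots of slope versus inhibitor concentration.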
# [5] = PAMPA for BBB permeation; format: in vitro ADME; conditions: for Papp: PAMPA; for Experimental Pe / Prediction (CNS permeation): PAMPA-BBB
# Procedure, shortened: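 Passive BBB permeation by PAMPA on a filter membrane with 0.45 micron pores, 125 microns thick. Drug concentrations in donor, receiver and reference wells were measured by UV spectroscopy. Pe (10−6 cm s−1) was calculated as […]. Pe > 4.00 was classed CNS+ (high permeation).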
Structure (SMILES),IC50 [1] [nM],remaining activity at 10 µM [1] [%],IC50 [2] [nM],SI (selectivity index for MAO-B compared to MAO-A) [2],remaining activity at 10 µM [2] [%],Reversibility of MAO-B inhibition [3],"Relative MAO-B activity, undialyzed (AU) [3] [%]","Relative MAO-B activity, dialyzed (AD) [3] [%]",Ki [4] [nM],Inhibition type for MAO-B [4],Papp [5] [×10⁻⁶ cm/s],Experimental Pe [5],Prediction (CNS permeation) [5]
"O=C1Nc2ccccc2/C1=N/N=Cc1ccc(OCc2ccccc2)cc1 [ISB1, (3Z)-3-((4-(benzyloxy)benzylidene)hydrazineylidene)indolin-2-one]",6824 ± 49,38.78 ± 0.25,124 ± 7,55.03,-8.77 ± 0.14,reversible,31.61,83.77,55 ± 10,competitive,4.93 ± 0.13,higher than 4.0 ×10^−6 cm s^−1,CNS+ (Pe (10^−6 cm s^−1) > 4.00: CNS+ (high permeation))
O=C1Nc2ccc(F)cc2C1=NN=Cc1ccc(OCc2ccccc2)cc1 [ISB3],> 40000,74.5 ± 0.95,13900 ± 204,>2.87,59.6 ± 1.11,–,–,–,–,–,–,–,–
O=C1Nc2ccccc2C1=NN=Cc1cccc(OCc2ccccc2)c1 [ISBB1],1570 ± 48,4.84 ± 1.61,540 ± 29,2.91,1.99 ± 0.86,–,–,–,–,–,–,–,–
"O=C1Nc2ccccc2/C1=N/N=Cc1ccc(OCc2cccc(F)c2)cc1 [ISFB1, (3Z)-3-((4-((3-fluorobenzyl)oxy)benzylidene)hydrazineylidene)indolin-2-one]",678 ± 6,4.17 ± 0.32,135 ± 2,–,-3.03 ± 0.24,reversible,31.42,79.32,69 ± 25,competitive,4.09 ± 0.24,higher than 4.0 ×10^−6 cm s^−1,CNS+ (Pe (10^−6 cm s^−1) > 4.00: CNS+ (high permeation))
O=C1Nc2ccc(Br)cc2C1=NN=Cc1ccc(OCc2cccc(F)c2)cc1 [ISFB2],> 40000,88.5 ± 1.38,16000 ± 308,>2.49,57.6 ± 1.1,–,–,–,–,–,–,–,–
